Measurements published in publication PMC4401318 (ACS Chemical Neuroscience, 2015).
Entries after “also recorded” stand apart in the source; their conditions may differ. Marks after values point to notes of the source that are not given here.

Key:
[1] = target: T1, DOP receptor (Homo sapiens, UniProt P41143); assay: Radioligand competition binding, DOP
[2] = target: T2, KOP receptor (Homo sapiens, UniProt P41145); assay: biochemical
[3] = target: T2, KOP receptor; assay: Radioligand competition binding, KOP
[4] = target: T1, DOP receptor; assay: [35S]GTPγS binding stimulation; format: biochemical; settings: for [35S]GTPγS DOP % stim: compared to standard agonist DPDPE
[5] = target: T3, MOP receptor (Homo sapiens, UniProt P35372); assay: biochemical
[6] = target: T4, NOP receptor (Homo sapiens, UniProt P41146); assay: [35S]GTPγS binding stimulation; format: biochemical; settings: for intrinsic (agonist) activity in [35S]GTPγS assay at any of the opioid receptors: NOP, KOP, MOP and DOP, up to 10 μM; for [35S]GTPγS NOP % stim: compared to standard agonist N/OFQ
[7] = target: T3, MOP receptor; format: biochemical
[8] = target: T4, NOP receptor; assay: Inhibition of agonist-stimulated [35S]GTPγS binding, NOP; format: biochemical; settings: for nature of antagonism at NOP: agonist nociceptin concentration-response curves
[9] = target: T4, NOP receptor; assay: Radioligand competition binding, NOP
[10] = target: T2, KOP receptor; assay: Inhibition of agonist-stimulated [35S]GTPγS binding, KOP; format: biochemical; settings: agonist U69,593 concentration-response curves; listed as AT-076
Summary of the method: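 CHO cells stably expressing human KOP cDNA, grown in DMEM/10% FBS with 0.4 mg/mL G418. Membranes were washed into 20 mM HEPES, 10 mM MgCl2, 100 mM NaCl, pH 7.4. Membranes (8–15 μg protein) were incubated 60 min at 25 °C with 50 pM [35S]GTPγS and 10 μM GDP. U69,593 concentration–response curves were run at several fixed test-compound concentrations. Binding was read by filtration and scintillation counting. Antagonism type was assigned by Schild regression.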

[11] = target: T1, DOP receptor; assay: Inhibition of agonist-stimulated [35S]GTPγS binding, DOP; format: biochemical
[12] = target: T2, KOP receptor; settings: agonist U69,593; ref 4b; cited from earlier work
[13] = target: T3, MOP receptor; settings: cited from earlier work
[14] = target: T1, DOP receptor; settings: agonist DPDPE; ref 4b; cited from earlier work

Row | SMILES | Ki [1] [nM] | EC50 [2] [nM] | [35S]GTPγS KOP % stim [2] [%] | Ki [3] [nM] | [35S]GTPγS DOP % stim [4] [%] | EC50 [5] [nM] | [35S]GTPγS MOP % stim [5] [%] | EC50 [6] [nM] | intrinsic (agonist) activity in [35S]GTPγS assay at any of the opioid receptors [6] | [35S]GTPγS NOP % stim [6] [%] | further results
1 | C[C@H]1CN(C2CCCCCCC2)CC[C@@]1(C)c1cccc(O)c1 [Compound 3, 3-((3R,4R)-1-Cyclooctyl-3,4-dimethylpiperidin-4-yl)phenol] | 2910 ± 834 | > 10000 | 0 | 68.1 ± 2.21 | – | – | – | – | – | – | –
2 | C[C@H]1CN(C[C@H]2Cc3ccccc3CN2)CC[C@@]1(C)c1cccc(O)c1 [Compound 5, 3-((3R,4R)-3,4-Dimethyl-1-(((R)-1,2,3,4-tetrahydroisoquinolin-3-yl)methyl)piperidin-4-yl)phenol] | 38.8 ± 9.9 | > 10000 | 0 | 19.5 ± 6.6 | 0 | > 10000 | 0 | > 10000 | no intrinsic activity | 0 | EC50 [4]: > 10000 nM
3 | CC(C)[C@@H](CN1CCC(c2cccc(O)c2)CC1)NC(=O)[C@H]1Cc2ccccc2CN1 [Compound 7, (R)-N-((S)-1-(4-(3-Hydroxyphenyl)piperidin-1-yl)-3-methylbutan-2-yl)-1,2,3,4-tetrahydroisoquinoline-3-carboxamide] | 1400 ± 111 | > 10000 | 0 | 100 ± 0.9 | – | – | – | > 10000 | – | 7.0 ± 3.2 | –
4 | CC(C)[C@@H](CN1CCC(c2cccc(O)c2)CC1)NC(=O)[C@H]1Cc2ccc(O)cc2CN1 [Compound 6, (R)-7-Hydroxy-N-((S)-1-(4-(3-hydroxyphenyl)piperidin-1-yl)-3-methylbutan-2-yl)-1,2,3,4-tetrahydroisoquinoline-3-carboxamide] | – | > 10000 | 0 | – | 0 | > 10000 | 0 | – | no intrinsic (agonist) activity | 0 | EC50 [4]: > 10000 nM; Ke more potent than that of JDTic ([7]; at the MOP and DOP receptors): 3–6 fold; nature of antagonism at MOP ([7]; listed as AT-076): competitive antagonist; also recorded: competitive antagonism; nature of antagonism at NOP ([8]; listed as AT-076): noncompetitive antagonist profile; also recorded: insurmountable antagonism; increase in NOP binding affinity compared with JDTic ([9]; ratio of Ki): 10 fold; nature of antagonism at KOP [10]: noncompetitive antagonist profile; also recorded: insurmountable antagonism; Kb [11]: 24.9 ± 13 nM; nature of antagonism at DOP ([11]; agonist DPDPE concentration-response curves, listed as AT-076): competitive antagonist; also recorded: competitive antagonism
5 | CC(C)[C@@H](CN1CCC(c2ccccc2)CC1)NC(=O)[C@H]1Cc2ccc(O)cc2CN1 [Compound 8, (R)-7-Hydroxy-N-((S)-3-methyl-1-(4-phenylpiperidin-1-yl)butan-2-yl)-1,2,3,4-tetrahydroisoquinoline-3-carboxamide] | > 10000 | 408 ± 41 | 72.3 ± 4 | 2.15 ± 0.82 | – | – | 0 | 53.3 ± 12.1 | – | 18.3 ± 1.3 | Ki [9]: 10.9 ± 2.14 nM
6 | CC(C)[C@@H](CN1CC[C@@](C)(c2cccc(O)c2)[C@@H](C)C1)NC(=O)[C@H]1Cc2ccc(O)cc2CN1 [JDTic, (3R)-7-hydroxy-N-((1S)-1-{[(3R,4R)-4-(3-hydroxyphenyl)-3,4-dimethyl-1-piperidinyl]methyl}-2-methylpropyl)-1,2,3,4-tetrahydro-3-isoquinolinecarboxamide, reference compound] | – | – | 0 | – | 0 | – | 0 | > 10000 | no intrinsic activity | 0 | Kb [8]: 680.2 ± 2.35 nM; nature of antagonism at NOP [8]: noncompetitive antagonism; Ke KOP (antagonist potency) [12]: 0.01 ± 0.00 ^f nM; Ke MOP (antagonist potency) [13]: 3.41 ± 0.36 ^f nM; intrinsic activity in [35S]GTPγS functional assay at NOP ([6]; compound alone): no intrinsic activity; Ke DOP (antagonist potency) [14]: 79.3 ± 9.3 ^f nM
7 | Cc1cccc2c1CC[C@H](CN1CCC(c3c(Cl)cccc3Cl)CC1)C[C@@H]2O [SB-612111, (−)-cis-1-methyl-7-[[4-(2,6-dichlorophenyl)piperidin-1-yl]methyl]-6,7,8,9-tetrahydro-5H-benzocyclohepten-5-ol, reference compound] | – | – | – | – | – | – | – | – | – | 0 | –
8 | C[C@H]1CN(C[C@H]2Cc3ccc(O)cc3CN2)CC[C@@]1(C)c1cccc(O)c1 [Compound 4, (R)-3-(((3R,4R)-4-(3-Hydroxyphenyl)-3,4-dimethylpiperidin-1-yl)methyl)-1,2,3,4-tetrahydroisoquinolin-7-ol] | 205 | – | – | 410 ± 130 | – | > 10000 | 0 | – | – | – | –
